In ChEMBL document CHEMBL3352430, “4-Aminopyridyl-based CYP51 inhibitors as anti-Trypanosoma cruzi drug leads with improved pharmacokinetic profile and in vivo potency” (J Med Chem, 2014):
pEC50, pKd: −log10 of the molar value. The source made the active and inactive calls. The rule behind the calls is not given here.

Columns and labels:
[1] = target: Sterol 14-alpha demethylase (Trypanosoma cruzi (strain CL Brener), UniProt Q7Z1V1); assay: Binding affinity to Trypanosoma cruzi CYP51 by UV-vis titration method; conditions: read-out: Kd(app)
[2] = test system: Mus musculus; assay: Toxicity in mouse assessed as mobility issues at 12.5 to 50 mg/kg, po bid in 20% Kolliphor; assay type: organism-based; design: dose 12.5-50 mg/kg, route oral; conditions: in vivo
Procedure, shortened: (§1)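 Mice in the four-day oral treatment study were given compound bid by gavage in 20% HPβCD or 20% Kolliphor. They were watched for weight loss, mobility problems and changes in appearance throughout dosing.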

[3] = test system: Trypanosoma cruzi; assay: Antitrypanosomal activity against Trypanosoma cruzi Y luc infected in mouse assessed as inhibition of parasitemia at 50 mg/kg, po bid in 20% Kolliphor administered for 4 consecutive days starting on day 3 of infection measured on day 7 post infection relative to vehicle-treated control; assay type: functional
Procedure, shortened: (§2)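 Female Swiss Webster mice, 8 weeks old, infected ip with 10^5 T. cruzi Y luc trypomastigotes. Only mice with detectable luminescence on day 3 were treated. Compound given by oral gavage bid for four days, as a suspension in 20% HPβCD or a solution in 20% Kolliphor, five mice per group. Vehicle group and benznidazole 50 mg/kg served as controls. On day 7, mice were injected ip with 150 mg/kg d-luciferin and imaged after 5 min under isoflurane. Percent inhibition calculated against untreated mice; two-tailed paired t test.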

[4] = test system: Mus musculus; assay: Toxicity in mouse assessed as weight loss at 12.5 to 50 mg/kg, po bid in 20% HP-beta-CD; assay type: organism-based; design: dose 12.5-50 mg/kg, route oral; conditions: in vivo; procedure, shortened: as §1
[5] = target: T1, Cytochrome P450 1A2 (Homo sapiens, UniProt P05177); assay: Inhibition of CYP1A2 in human liver microsomes at 1 uM; assay type: ADME
T1 sequence (P05177 whole entry): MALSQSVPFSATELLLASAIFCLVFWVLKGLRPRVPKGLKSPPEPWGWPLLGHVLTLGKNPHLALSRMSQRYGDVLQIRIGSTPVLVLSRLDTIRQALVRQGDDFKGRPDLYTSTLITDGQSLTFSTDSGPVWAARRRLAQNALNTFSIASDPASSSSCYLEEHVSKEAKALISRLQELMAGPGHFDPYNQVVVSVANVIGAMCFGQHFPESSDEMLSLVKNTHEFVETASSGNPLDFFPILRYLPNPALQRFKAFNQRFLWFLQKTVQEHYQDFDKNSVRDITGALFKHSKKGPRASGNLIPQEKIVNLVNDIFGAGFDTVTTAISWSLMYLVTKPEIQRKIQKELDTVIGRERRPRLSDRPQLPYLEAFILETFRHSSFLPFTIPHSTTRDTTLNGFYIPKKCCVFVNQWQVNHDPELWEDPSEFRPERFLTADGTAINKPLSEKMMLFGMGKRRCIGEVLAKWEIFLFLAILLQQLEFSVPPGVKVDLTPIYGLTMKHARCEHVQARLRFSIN

[6] = test system: Trypanosoma cruzi; assay: Antitrypanosomal activity against Trypanosoma cruzi amastigotes infected in mouse C2C12 cells after 72 hrs by DAPI staining method; assay type: functional, organism-based; conditions: C2C12, 72 h
[7] = test system: Liver; assay: Drug uptake in mouse liver at 50 mg/kg, po in 20% Kolliphor measured at 8 hrs post dose; assay type: ADME, organism-based; design: dose 50 mg/kg, route oral; conditions: in vivo
Procedure, shortened: (§3)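 Female Swiss Webster mice, 8 weeks old, given a single 50 mg/kg oral gavage dose in 20% HPβCD or 20% Kolliphor. Tissues taken from three mice at 2 and 8 h post dose. Homogenized by probe sonication in PBS (1:4 w/v), protein precipitated with acetonitrile, and compound measured by LC-MS/MS in μM.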

[8] = test system: Liver; assay: Drug uptake in mouse liver at 50 mg/kg, po in 20% HP-beta-CD measured at 8 hrs post dose; assay type: ADME, organism-based; design: dose 50 mg/kg, route oral; conditions: in vivo; procedure, shortened: as §3
[9] = test system: Heart; assay: Drug uptake in mouse heart at 50 mg/kg, po in 20% Kolliphor measured at 8 hrs post dose; assay type: ADME, organism-based; design: dose 50 mg/kg, route oral; conditions: in vivo; procedure, shortened: as §3
[10] = AUClast in mouse at 50 mg/kg, po in 20% Kolliphor; assay type: ADME, organism-based; design: time 0 - last, dose 50 mg/kg, route oral; conditions: plasma
Procedure, shortened: (§4)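 Female Swiss Webster mice, 8 weeks old, given one oral gavage dose of 50 mg/kg as a 10 mg/mL preparation in the named vehicle (20% HPβCD suspension or 20% Kolliphor). Plasma sampled at about 0.25, 0.5, 1, 2, 4, 6, 8, 12 and 24 h, n = 3 per time point. Protein precipitated with 5 volumes acetonitrile, filtered, then LC-MS/MS. Values are averages of three mice.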

[11] = test system: Liver microsome; assay: Half life in human liver microsomes; assay type: ADME
[12] = target: Cytochrome P450 3A4 (Homo sapiens, UniProt P08684); assay: Inhibition of CYP3A4 in human liver microsomes at 1 uM; assay type: ADME
[13] = test system: Trypanosoma cruzi; assay: Antitrypanosomal activity against Trypanosoma cruzi Y luc infected in mouse assessed as inhibition of parasitemia at 25 mg/kg, po bid in 20% HP-beta-CD administered for 4 consecutive days starting on day 3 of infection measured on day 7 post infection relative to vehicle-treated control; assay type: functional, organism-based; design: dose 25 mg/kg; procedure, shortened: as §2
[14] = test system: C2C12; assay: Cytotoxicity against mouse C2C12 cells up to 10 uM; assay type: cell-based
Procedure, shortened: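 Mouse C2C12 myoblasts infected with T. cruzi CA-I/72, then exposed at 24 h postinfection to compound at 10 μM down to 5 pM in 5-fold steps for 72 h at 37 °C. Cells fixed in paraformaldehyde, stained with DAPI and scored by automated imaging. Triplicate wells; uninfected and infected untreated wells as controls.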

[15] = Half life in mouse at 50 mg/kg, po in 20% HP-beta-CD; assay type: ADME, organism-based; design: dose 50 mg/kg, route oral; conditions: in vivo; procedure, shortened: as §4
[16] = test system: Trypanosoma cruzi; assay: Antitrypanosomal activity against Trypanosoma cruzi Y luc infected in mouse assessed as inhibition of parasitemia at 50 mg/kg, po bid in 20% HP-beta-CD administered for 4 consecutive days starting on day 3 of infection measured on day 7 post infection relative to vehicle-treated control; assay type: functional, organism-based; design: dose 50 mg/kg; procedure, shortened: as §2
[17] = test system: Liver microsome; assay: Half life in rat liver microsomes; assay type: ADME
[18] = test system: Mus musculus; assay: Toxicity in mouse assessed as mobility issues at 12.5 to 50 mg/kg, po bid in 20% HP-beta-CD; assay type: organism-based; design: dose 12.5-50 mg/kg, route oral; conditions: in vivo; procedure, shortened: as §1
[19] = Clearance in mouse at 50 mg/kg, po in 20% Kolliphor; assay type: ADME, organism-based; design: dose 50 mg/kg, route oral; conditions: in vivo; procedure, shortened: as §4
[20] = test system: Trypanosoma cruzi; assay: Antitrypanosomal activity against Trypanosoma cruzi Y luc infected in mouse assessed as inhibition of parasitemia at 25 mg/kg, po bid in 20% Kolliphor administered for 4 consecutive days starting on day 3 of infection measured on day 7 post infection relative to vehicle-treated control; assay type: functional; procedure, shortened: as §2
[21] = Tmax in mouse at 50 mg/kg, po in 20% HP-beta-CD; assay type: ADME, organism-based; design: dose 50 mg/kg, route oral; conditions: in vivo; procedure, shortened: as §4
[22] = Cmax in mouse at 50 mg/kg, po in 20% HP-beta-CD; assay type: ADME, organism-based; design: dose 50 mg/kg, route oral; conditions: in vivo; procedure, shortened: as §4
[23] = test system: Mus musculus; assay: AUClast in mouse at 50 mg/kg, po in 20% HP-beta-CD; assay type: ADME, organism-based, Plasma; design: time 0 - last, dose 50 mg/kg, route oral; conditions: in vivo; procedure, shortened: as §4
[24] = Drug uptake in mouse fat at 50 mg/kg, po in 20% Kolliphor measured at 8 hrs post dose; assay type: ADME, organism-based, Adipose tissue; design: dose 50 mg/kg, route oral; conditions: in vivo; procedure, shortened: as §3
[25] = target: Cytochrome P450 2C9 (Homo sapiens, UniProt P11712); assay: Inhibition of CYP2C9 in human liver microsomes at 1 uM; assay type: ADME
[26] = Drug uptake in mouse skeletal muscle at 50 mg/kg, po in 20% HP-beta-CD measured at 8 hrs post dose; assay type: ADME, organism-based, Muscle tissue; design: dose 50 mg/kg, route oral; conditions: in vivo; procedure, shortened: as §3
[27] = test system: Mus musculus; assay: Toxicity in mouse assessed as change in appearance at 12.5 to 50 mg/kg, po bid in 20% Kolliphor; assay type: organism-based; design: dose 12.5-50 mg/kg, route oral; conditions: in vivo; procedure, shortened: as §1
[28] = Drug uptake in mouse fat at 50 mg/kg, po in 20% HP-beta-CD measured at 8 hrs post dose; assay type: ADME, organism-based, Adipose tissue; design: dose 50 mg/kg, route oral; conditions: in vivo; procedure, shortened: as §3
[29] = test system: Mus musculus; assay: Toxicity in mouse assessed as weight loss at 12.5 to 50 mg/kg, po bid in 20% Kolliphor; assay type: organism-based; design: dose 12.5-50 mg/kg, route oral; conditions: in vivo; procedure, shortened: as §1
[30] = test system: Liver; assay: Half life in mouse liver microsomes; assay type: ADME
[31] = target: Cytochrome P450 2D6 (Homo sapiens, UniProt P10635); assay: Inhibition of CYP2D6 in human liver microsomes at 1 uM; assay type: ADME
[32] = Half life in mouse at 50 mg/kg, po in 20% Kolliphor; assay type: ADME, organism-based; design: dose 50 mg/kg, route oral; conditions: in vivo; procedure, shortened: as §4
[33] = test system: Intestine; assay: Drug uptake in mouse intestine at 50 mg/kg, po in 20% Kolliphor measured at 8 hrs post dose; assay type: ADME, organism-based; design: dose 50 mg/kg, route oral; conditions: in vivo; procedure, shortened: as §3
[34] = test system: Lung; assay: Drug uptake in mouse lung at 50 mg/kg, po in 20% HP-beta-CD measured at 8 hrs post dose; assay type: ADME, organism-based; design: dose 50 mg/kg, route oral; conditions: in vivo; procedure, shortened: as §3
[35] = test system: Lung; assay: Drug uptake in mouse lung at 50 mg/kg, po in 20% Kolliphor measured at 8 hrs post dose; assay type: ADME, organism-based; design: dose 50 mg/kg, route oral; conditions: in vivo; procedure, shortened: as §3
[36] = test system: Mus musculus; assay: Toxicity in mouse assessed as change in appearance at 12.5 to 50 mg/kg, po bid in 20% HP-beta-CD; assay type: organism-based; design: dose 12.5-50 mg/kg, route oral; conditions: in vivo; procedure, shortened: as §1
[37] = test system: Intestine; assay: Drug uptake in mouse intestine at 50 mg/kg, po in 20% HP-beta-CD measured at 8 hrs post dose; assay type: ADME, organism-based; design: dose 50 mg/kg, route oral; conditions: in vivo; procedure, shortened: as §3
[38] = Tmax in mouse at 50 mg/kg, po in 20% Kolliphor; assay type: ADME, organism-based; design: dose 50 mg/kg, route oral; conditions: in vivo; procedure, shortened: as §4
[39] = Cmax in mouse at 50 mg/kg, po in 20% Kolliphor; assay type: ADME, organism-based; design: dose 50 mg/kg, route oral; conditions: in vivo; procedure, shortened: as §4
[40] = test system: Heart; assay: Drug uptake in mouse heart at 50 mg/kg, po in 20% HP-beta-CD measured at 8 hrs post dose; assay type: ADME, organism-based; design: dose 50 mg/kg, route oral; conditions: in vivo; procedure, shortened: as §3
[41] = Drug uptake in mouse skeletal muscle at 50 mg/kg, po in 20% Kolliphor measured at 8 hrs post dose; assay type: ADME, organism-based, Muscle tissue; design: dose 50 mg/kg, route oral; conditions: in vivo; procedure, shortened: as §3

Chain of Cytochrome P450 2C9 (P11712 whole entry): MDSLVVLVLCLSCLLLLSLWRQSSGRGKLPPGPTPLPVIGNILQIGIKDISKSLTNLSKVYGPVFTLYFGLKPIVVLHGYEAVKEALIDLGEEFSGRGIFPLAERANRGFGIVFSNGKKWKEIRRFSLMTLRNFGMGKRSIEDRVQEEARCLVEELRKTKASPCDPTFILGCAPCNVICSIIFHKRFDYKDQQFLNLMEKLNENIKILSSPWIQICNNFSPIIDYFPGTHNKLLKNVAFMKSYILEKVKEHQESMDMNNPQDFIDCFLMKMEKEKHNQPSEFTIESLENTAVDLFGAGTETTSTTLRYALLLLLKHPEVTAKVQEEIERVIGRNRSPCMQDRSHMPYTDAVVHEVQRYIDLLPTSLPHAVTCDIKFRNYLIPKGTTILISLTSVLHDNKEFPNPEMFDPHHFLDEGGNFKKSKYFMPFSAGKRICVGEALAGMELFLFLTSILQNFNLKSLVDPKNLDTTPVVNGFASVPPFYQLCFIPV
Chain of Cytochrome P450 3A4 (P08684 whole entry): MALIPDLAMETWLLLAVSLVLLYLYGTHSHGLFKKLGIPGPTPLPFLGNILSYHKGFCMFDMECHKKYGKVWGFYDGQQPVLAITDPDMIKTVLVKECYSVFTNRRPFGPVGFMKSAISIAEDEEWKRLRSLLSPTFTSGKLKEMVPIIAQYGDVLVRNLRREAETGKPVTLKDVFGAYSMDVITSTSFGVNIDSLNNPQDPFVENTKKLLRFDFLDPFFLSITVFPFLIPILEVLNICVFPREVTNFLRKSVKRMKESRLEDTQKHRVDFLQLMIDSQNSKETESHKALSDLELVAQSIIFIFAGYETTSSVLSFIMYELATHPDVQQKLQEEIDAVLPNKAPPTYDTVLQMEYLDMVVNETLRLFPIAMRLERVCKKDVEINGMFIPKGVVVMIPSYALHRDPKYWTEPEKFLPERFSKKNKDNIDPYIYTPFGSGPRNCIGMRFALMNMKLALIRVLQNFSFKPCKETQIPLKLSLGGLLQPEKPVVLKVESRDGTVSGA
Chain of Cytochrome P450 2D6 (P10635 whole entry): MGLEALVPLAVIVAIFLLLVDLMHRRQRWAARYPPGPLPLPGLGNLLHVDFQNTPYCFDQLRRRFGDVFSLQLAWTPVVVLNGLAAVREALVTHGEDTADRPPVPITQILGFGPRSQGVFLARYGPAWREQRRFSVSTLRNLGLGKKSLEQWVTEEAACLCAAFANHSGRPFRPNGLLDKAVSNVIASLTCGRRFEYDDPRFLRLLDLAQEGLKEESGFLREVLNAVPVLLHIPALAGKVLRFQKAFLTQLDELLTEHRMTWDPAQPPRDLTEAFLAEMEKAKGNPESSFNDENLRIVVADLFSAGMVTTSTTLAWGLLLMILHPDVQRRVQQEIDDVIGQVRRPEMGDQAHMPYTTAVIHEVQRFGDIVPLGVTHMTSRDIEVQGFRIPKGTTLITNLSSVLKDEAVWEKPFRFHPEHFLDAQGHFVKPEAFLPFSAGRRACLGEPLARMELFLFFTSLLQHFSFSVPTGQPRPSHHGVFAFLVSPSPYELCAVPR
Chain of Sterol 14-alpha demethylase (Q7Z1V1 whole entry): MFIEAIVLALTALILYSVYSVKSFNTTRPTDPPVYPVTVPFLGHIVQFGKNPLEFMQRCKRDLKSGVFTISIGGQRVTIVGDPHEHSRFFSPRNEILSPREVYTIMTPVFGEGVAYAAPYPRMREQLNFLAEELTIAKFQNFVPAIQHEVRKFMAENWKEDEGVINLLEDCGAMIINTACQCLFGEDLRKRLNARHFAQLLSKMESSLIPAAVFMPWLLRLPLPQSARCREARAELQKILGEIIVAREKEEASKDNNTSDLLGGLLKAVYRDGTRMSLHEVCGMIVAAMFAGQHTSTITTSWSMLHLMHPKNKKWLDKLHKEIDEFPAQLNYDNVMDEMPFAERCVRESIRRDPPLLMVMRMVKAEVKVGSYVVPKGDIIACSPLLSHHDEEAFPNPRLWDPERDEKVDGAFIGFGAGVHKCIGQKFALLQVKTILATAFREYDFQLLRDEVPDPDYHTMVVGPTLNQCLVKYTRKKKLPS

pKd [1]: 7.92 | inhibition (INH) [5]: -5% | pEC50 [6]: 7.68 | Drug uptake [7]: Active | Drug uptake [8]: Active | Drug uptake [9]: Active | AUC(0-t) [10]: 106 µM·h | t1/2 [11]: 0.417 h | inhibition (INH) [12]: 27% | half-life [15]: 4.87 h | t1/2 [17]: 0.3 h | CL/F [19]: 14.1 mL/min/kg | Tmax [21]: 2 h | Cmax [22]: 1.02 µM | AUClast [23]: 4.55 µM·h | Drug uptake [24]: Active | inhibition (INH) [25]: 90% | Drug uptake [26]: Active | Drug uptake [28]: Active | t1/2 [30]: 0.817 h | inhibition (INH) [31]: 21% | half-life [32]: 3.76 h | Drug uptake [33]: Active | Drug uptake [34]: Active | Drug uptake [35]: Active | Drug uptake [37]: Active | Tmax [38]: 2.33 h | Cmax [39]: 13.6 µM | Drug uptake [40]: Active | Drug uptake [41]: Active
Compound: O=C(N[C@H](Cc1c[nH]c2ccccc12)C(=O)Nc1ccncc1)c1ccc(-c2cc(C(F)(F)F)ccc2F)cc1F
Activity [2]: Non-toxic | inhibition in vivo at 50 mg/kg [3]: 91.3% | Activity [4]: Non-toxic | inhibition [13]: Active | Activity [14]: Non-toxic | inhibition [16]: Active | Activity [18]: Non-toxic | inhibition in vivo at 25 mg/kg [20]: 63.3% | Activity [27]: Non-toxic | Activity [29]: Non-toxic | Activity [36]: Non-toxic
